Measured values: PMC9236207 (ACS Pharmacology & Translational Science, 2022)

What was measured:
ACE2 [1] = target: T1, ACE2 (Homo sapiens, UniProt Q9BYF1); experiment: ACE2 binding by microscale thermophoresis
Outline: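 Seven-point twofold compound dilution series. MST at 45% excitation and medium MST power. Kd (± standard error) fitted from the change in normalized fluorescence. A poly-His peptide counterscreen was run under identical conditions.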

ACE2 [2] = target: T1, ACE2; experiment: ACE2 enzymatic assay; format: biochemical
Outline: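 Fluorometric assay with His-tagged ACE2 extracellular domain at 0.2 nM final in PBS pH 7.4, 0.01% Tween-20, preincubated with compound for 15 min at RT. Then MCA-Ala-Pro-Lys(Dnp)-OH substrate was added (60 μM stock). Fluorescence read at 340/440 nm at 0 and 15 min, RT.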

T1 sequence (Q9BYF1 18-740): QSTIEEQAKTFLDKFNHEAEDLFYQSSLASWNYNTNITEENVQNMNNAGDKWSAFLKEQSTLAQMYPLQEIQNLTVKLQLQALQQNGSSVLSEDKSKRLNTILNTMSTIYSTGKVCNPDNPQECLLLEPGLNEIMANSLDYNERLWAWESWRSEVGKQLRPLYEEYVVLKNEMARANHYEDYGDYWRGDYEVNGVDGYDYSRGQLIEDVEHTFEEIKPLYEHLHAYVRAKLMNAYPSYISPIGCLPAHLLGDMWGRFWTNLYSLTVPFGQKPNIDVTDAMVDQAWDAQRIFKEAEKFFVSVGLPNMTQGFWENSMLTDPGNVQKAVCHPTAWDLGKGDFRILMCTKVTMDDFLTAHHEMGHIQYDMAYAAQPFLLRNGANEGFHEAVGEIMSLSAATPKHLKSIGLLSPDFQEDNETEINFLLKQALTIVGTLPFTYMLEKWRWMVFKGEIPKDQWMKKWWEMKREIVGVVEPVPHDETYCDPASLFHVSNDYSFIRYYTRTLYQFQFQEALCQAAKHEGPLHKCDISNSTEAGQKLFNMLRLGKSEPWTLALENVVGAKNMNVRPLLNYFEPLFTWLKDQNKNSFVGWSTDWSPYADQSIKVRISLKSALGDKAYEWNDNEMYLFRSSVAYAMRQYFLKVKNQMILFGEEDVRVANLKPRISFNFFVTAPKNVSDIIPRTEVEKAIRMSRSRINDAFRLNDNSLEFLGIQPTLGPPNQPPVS

Structure (SMILES): CC(C)C[C@H](N[C@@H](Cc1cncn1Cc1cc(Cl)cc(Cl)c1)C(=O)O)C(=O)O [MLN-4760]
- Kd (ACE2 [1]): 702 nM
- IC50 (ACE2 [2]): 1.5 nM
